Experimental data reported in the RNAGym collection of RNA variant scans (doi:10.1126/science.aae0568).
Variants at the floor of the assay were thinned out.

B1: tRNA (parent)
chain: GUUCCGUUGGCGUAAUGGUAACGCGUCUCCCUCCUAAGGAGAAGACUGCGGGUUCGAGUCCCGUACGGAACG

Variants of: B1
Assay: yeast fitness relative to wild type (ratio to wild type); higher = fitter; tRNA-Arg(CCU), competitive growth, 37 C, YPD
Outline: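 For this measurement, the tRNA-Arg(CCU) gene was varied by chemical synthesis at a 3% per-site mutation rate across 69 sites, and each variant was placed at the native genomic locus in Saccharomyces cerevisiae. The pooled strains went through a 24-hour competition in YPD at 37°C in six parallel replicates, with amplicons from start and end populations read by 100-nucleotide paired-end sequencing. Darwinian fitness relative to wild type followed from the change in each genotype's frequency. Genotypes needed ≥ 100 starting reads, and estimates < 0.5 were set to 0.5.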

Point of comparison: GUUCAGUUGGCGUAAUGGUAACGCGUCUCCCUCCUAAGGAGAAGACUGCAGGUUCGAGUCCCGUACGGAACG, yeast fitness 0.87. Against it:
- GUUCAGUUGGCGUAAUGGUAACGCGUCUCCCUCCUAAGAAGAAGACUGUGGGUUCGAGUCCCGUACAGAACG — lower, ≤ 0.5
- GUUCAGUUGGCGUAAUGGUAACGCGUCUCCCUCCUAAGGAGAACACUGCGGGUCCGAGUCCCGUACGGAACG — lower, 0.556
- GUUCAGCUGGCGUAAUGGUAACGCGUCUCCCUCCUAAGGAGAAGACUGCGGGUUCGAGACCCGUACGGAACG — lower, ≤ 0.5
- GUUCAGUUGGCGUAAUGGUAACCCGUCUCCCUCCUAAGGAGAAGACUGCGGGUUCGAGUCCCGUACGGAACG — lower, 0.723
- GUUCAGUUGGCGUAAUGGUAACACGUCUCCCUCCUAAGGAGAAGACUGCGGGUUCGAGUCCCGUACGGAACG — lower, 0.753
- GUUCAGUUGGCGUAAUGGUAACGCGUCUCCCUCCUAAGGAAAAGACUGCGGGUUCGAGUCCCGUACGGAGCG — lower, 0.604
- GUUCAGUUGGCGUAAUGCUAACGCGUCUCCCUCCUAAGGAGAAGACUGCGGGUUCGAGUCCCGUACCGAACG — lower, 0.561
- GUUCAGUUGGCGUAAUCGUAACGCGUCUCCCUCCUAAGGAGAAGACUGCGGGUUCGACUCCCGUACGGAACG — lower, ≤ 0.5
- GUUCAGUUGGCGUAAUGGUAACAUGUCUCCCUCCUAAGGAGAAGACAGCGGGUUCGAGUCCCGUACGGAACG — lower, ≤ 0.5
- GUUCAGUUGGCGUAAUGGUAACGCGUCUCCCUCCUAAGGAGAAAACUGCGGGUUCGAGUCCCGUACGGAACG — lower, 0.716
- GUUCAGUUGGCGUAAUGGUAACGCGUCUCCCUCCUAAGGAGAACACUGCGGGUUCGAGUCCCGUACGGAACG — lower, 0.8
- GUUCAGUUGGCGUAAUGAUAACGCGUCUCUCUCCUAAGGAGAAGACUCCGGGUUCGAGUCCCGUACGGAACG — lower, ≤ 0.5
- GUUCAGUUGGCGUAAUGGUAACGCGUCUCCCUCCUAAGGAGAAGACUGCGGGUUCGAGUCCCCUACGGAACG — lower, 0.761
- GUUCAGAUGGCGUAAUGGUAACGCGUCUCCCUCCUAAGGAGAAGACUGCGGGUUCGAGUCCCGUACGGAACG — lower, 0.636
- GUUCAGCUGGCGUAAUGGUAACGCGUCUCCCUCCUAAGGAGAAGACUGCGGGUUCGAGUCCCGUACGGAACG — lower, 0.655
- GUUCAGCUGGCGUAAUGGUAACGCGUCUCCCUCCUAAGGAGAAGACUGCGGGUUCGAGUCCUGUACGGAACG — lower, ≤ 0.5
- GUUCAGUUGGCGUAAUGGUAACGCGUCUCCCUCCUAAGGAGAAGACUCCGCGAUCGAGUCCCGUAAGGAACG — lower, 0.559
- GUUCAGUUGGCGUAAUGGUAACGCGUCUCCCUCCUAACGAGAAGACUGCGAGUUCGAAUCCCGUACGGAACG — lower, 0.506
- GUUCAGCUGGCGUAAUGGUAACGCGUCUCCCUCCUAAGGAGAAGACUGCGGGUUCGAGUCCCCUACGGAACG — lower, ≤ 0.5
- GUUCAGUUGGCGUAAUGAUAACGCGUCUCCCUCCUAAGGAGAAGACUGCGGGUUCGAGUCCCGUACGGUACG — lower, ≤ 0.5
- GUUCAGUUGGCGUAAUGGUAACGCGUCUCCCUCCUAAGGAGAAGACUCCGGGUUCGAGUCCUGUACGGAACG — lower, 0.629
- GUUCAGUUGGCGUAAUGGUAACGCGUCUCCCUCCUAAGGAAAAGACUGCGGGUUCGAGUCCCGUACGGAACG — higher, 0.873
- GUUCAGUUGGCGUAAUCGUAACGCAUCUCCCUCCUAAGGAGAAGACUGCGGGUUCGAGUCCCGUACGGAACG — lower, ≤ 0.5
- GUUCAGUUGGCGUAAUGGUAACGCGUCUCCCUCCUAACGAGGAGACUGCGGGUUCGAGUCCCGUACGGAACG — lower, 0.582
- GUUCAGUUGGCGUAAUGGUAACGCGUCUCCCUCCUAAAGAGAAGACUGCGGGUUCGAGUCCUGUACGGAACG — lower, 0.639
- GUUCAGUAGGCGUAAGGGUUACGCGUCUCCCUCCUGAGGAGAAGACUGCGGGUUCGGGUCCCGUACGAAACG — lower, ≤ 0.5
- GUUCAGUUGGCGUAAUGGUAACCCGUCUCCCUCCUAAGGAGAAGACUCCGGGUUCGAGUCACGUACGGAACG — lower, ≤ 0.5
- GUUCAGUUGGCGUAAUCGUAACGCGUCCCCCUCCUAAGGAGAAGACUGCGGGUUCGAGUCCCGUACGGAACG — lower, ≤ 0.5
- GUUCAGUUGGCGUAAUGGUAACGCGUCUCCCUCCUAAGAAGAAGACUGCGGGUUCCAGUCCCGUACGGAACG — lower, ≤ 0.5
- GUUCAGUUGGCGUAAUGGUAACGCGUCUCCCUCCUAAGGAGAAGACUGCGAGUUCGAGUCGCGUACGGAACG — lower, ≤ 0.5
- GUUCAGUUGGCGUAAUGGUAACGCGUCUCCCUCCUAAGGAGAAGACUGCGGCUUCGAGUCCCGUACUGUACG — lower, ≤ 0.5
- GUUCAGUUGGCGUAAUGGUAACGCCUCUCUCUCCUAAGGAGAAGACUGCGGGUUCGAGUCCCGUACGGAACG — lower, 0.576
- GUUCAGUUGGCGUAAUGGUAACGCGUCUCCCUCCUAAGGAGAAGACUGCGGGUUCGAGUCCCGUACGCAACG — lower, 0.802
- GUUCAGUUGGCGUAAUGGUAACGCGUCUCCCUCCUAAGGAGAAGACUGCGGGUUCGAGUCCCGUACGAAACG — lower, 0.82
- GUUCAGUUGGCGUAAUGGUAACGCCUCUCCCUCCUAAGGAGAAGACUGCGGGUUCGCGUCCCGUACAGUACG — lower, 0.525
- GUUCAGUUGGCGUAAUGGUAACGCGUCUCCCUCCUAAGGAGAAGACUGCAGGCUCGAGUCCAGUACGGUACG — lower, ≤ 0.5
